In ChEMBL document CHEMBL1151697, “Synthesis and structure-activity relationships for biphenyl H3 receptor antagonists with moderate anti-cholinesterase activity” (Bioorg Med Chem, 2008):
The source made the active and inactive calls. No cut-off for these calls is given here.

What was measured:
[1] = biological target: T1, Histamine H3 receptor (Homo sapiens, UniProt Q9Y5N1); assay: Antagonist activity at human histamine H3 receptor expressed in SK-N-MC cells by CRE-mediated beta-galactosidase reporter gene assay administered 10 mins before (R)-alpha-methylhistamine challenge after 6 hrs; assay type: functional, cell-based
How it was run: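 SK-N-MC cells stably carrying human H3 and a β-galactosidase reporter. Compound added to medium, forskolin 5 min later, then (R)-α-methylhistamine 10 min after compound; 6 h at 37 °C. Cells lysed in phosphate assay buffer (pH 8) with 0.5% Triton and 40 mM β-mercaptoethanol; β-galactosidase read at 570 nm. Means of 4–6 experiments.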

[2] = biological target: T1, Histamine H3 receptor; assay: Displacement of [3H]RAMHA from human histamine H3 receptor expressed in SK-N-MC cells; assay type: cell-based
How it was run: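 SK-N-MC membranes bearing human H3 incubated 60 min at room temperature with 0.5 nM [3H]-(R)-α-methylhistamine and competitor (0.01 nM to 10 µM). Rapid filtration, two washes in ice-cold 50 mM Tris–HCl/5 mM EDTA. Nonspecific binding with 10 µM histamine. pKi via Cheng–Prusoff; means of 4–6 experiments.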

[3] = biological target: Histamine H3 receptor (Rattus norvegicus, UniProt Q9QYN8); assay: Displacement of [3H]RAMHA from histamine H3 receptor in Wistar rat brain membrane; assay type: cell membranes
How it was run: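 Membranes from male Wistar rat brain (150–200 g) incubated 45 min with 0.5 nM [3H]RAMHA and compound (0.03 nM to 10 µM) in 50 mM Tris–HCl pH 7.4, 50 mM NaCl, 0.5 mM EDTA. Vacuum filtration, two ice-cold buffer rinses. Nonspecific binding set with 10 µM thioperamide. pKi by Cheng–Prusoff.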

[4] = biological target: T2, Acetylcholinesterase (Rattus norvegicus) (UniProt P37136); assay: Inhibition of acetylcholinesterase in Wistar rat brain homogenate at upto 10 uM by Ellman's method; assay type: tissue-based
T2 sequence (whole entry): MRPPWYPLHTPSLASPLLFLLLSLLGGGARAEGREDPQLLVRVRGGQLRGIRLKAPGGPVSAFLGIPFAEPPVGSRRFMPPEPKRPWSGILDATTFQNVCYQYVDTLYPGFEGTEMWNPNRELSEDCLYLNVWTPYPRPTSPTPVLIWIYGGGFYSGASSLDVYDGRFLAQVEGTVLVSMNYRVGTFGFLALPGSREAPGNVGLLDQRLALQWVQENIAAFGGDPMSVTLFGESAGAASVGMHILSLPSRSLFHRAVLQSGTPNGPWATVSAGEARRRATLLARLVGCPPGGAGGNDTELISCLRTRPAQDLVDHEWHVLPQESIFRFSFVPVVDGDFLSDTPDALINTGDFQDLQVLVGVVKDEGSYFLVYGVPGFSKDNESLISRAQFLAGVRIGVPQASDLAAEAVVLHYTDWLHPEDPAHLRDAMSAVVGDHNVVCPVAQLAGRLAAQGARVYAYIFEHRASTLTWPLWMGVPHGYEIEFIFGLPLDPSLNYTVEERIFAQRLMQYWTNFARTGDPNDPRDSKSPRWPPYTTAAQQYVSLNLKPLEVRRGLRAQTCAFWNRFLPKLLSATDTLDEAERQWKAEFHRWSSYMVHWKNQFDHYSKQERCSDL

[5] = biological target: Histamine H2 receptor (Cavia porcellus) (UniProt P47747); assay: Antagonist activity at histamine H2 receptor in guinea pig atrium assessed as changes in rate of spontaneous beat at upto 10 uM; assay type: functional, tissue-based; conditions: Cardiac atrium
How it was run: (§1)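 Guinea-pig atria (H2) in Ringer–Locke at 31 °C (mM: NaCl 154.0, KCl 5.6, CaCl2 1.08, NaHCO3 5.95, glucose 11.1), gassed 95% O2–5% CO2. Spontaneous beating rate recorded by cardiotachograph. Cumulative dimaprit curves (0.1–100 µM) run without and with compound up to 10 µM. Affinity given as pKB by Furchgott, or as pD2′ by Van Rossum if non-surmountable.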

[6] = biological target: Histamine H1 receptor (Cavia porcellus) (UniProt P31389); assay: Antagonist activity at histamine H1 receptor in guinea pig terminal ileum at upto 10 uM; assay type: functional, tissue-based
How it was run: (§2)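 Guinea-pig (250–350 g) terminal ileum (H1) suspended isometrically in Krebs–Henseleit at 37 °C, aerated 95% O2–5% CO2. Cumulative histamine curves (1 nM to 1 µM) run without and with compound up to 10 µM. pKB (apparent pA2) from Furchgott's equation; pD2′ from Van Rossum's equation when antagonism was non-surmountable.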

[7] = biological target: Histamine H3 receptor (Cavia porcellus) (UniProt Q9JI35); assay: Antagonist activity at histamine H3 receptor in electrically-stimulated guinea pig ileum assessed as inhibition of (R)-alpha-methylhistamine-induced twitch contraction in presence of 1 uM mepyramine; assay type: functional, tissue-based
How it was run: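 Guinea-pig ileum, electrically stimulated (0.1 Hz, 1 ms, submaximal voltage). Twitch inhibition by cumulative (R)-α-methylhistamine (1 nM to 1 µM) with 1 µM mepyramine present. Compounds tested at 1 nM to 30 µM. Potency as pKB from Furchgott's equation, or as pD2′ (Van Rossum) for non-surmountable antagonism.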

[8] = biological target: Histamine H4 receptor (Homo sapiens, UniProt Q9H3N8); assay: Displacement of [3H]histamine from human histamine H4 receptor expressed in SK-N-MC cells at upto 10 uM
[9] = system: SK-N-MC; assay: Cytotoxicity against human SK-N-MC cells at 1 uM after 6 hrs by MTT test; assay type: functional, cell-based
How it was run: (§3)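 MTT viability test: SK-N-MC cells held 6 h with compound (1–10 µM) or vehicle. MTT (5 mg/ml stock) added for 3 h, cells washed in PBS, formazan dissolved in 0.1 N HCl in isopropanol, absorbance read at 570 nm. Viability given relative to control.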

[10] = system: SK-N-MC; assay: Cytotoxicity against human SK-N-MC cells at 10 uM after 6 hrs by MTT test; assay type: functional, cell-based; how it was run: as §3
[11] = biological target: T2, Acetylcholinesterase (Rattus norvegicus); assay: Inhibition of acetylcholinesterase in Wistar rat brain homogenate at upto 1 to 100 uM by Ellman's method; assay type: tissue-based
How it was run: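 Male Wistar rat (150–200 g) brain homogenate in 0.1 M phosphate buffer (pH 8.0) with DTNB (5 mM) and compound at 1–100 µM. Reaction started at 37 °C by adding acetylthiocholine (75 mM solution) and stopped after 15 min with 4% formalin. 5-Thio-2-nitrobenzoate absorbance at 412 nm. Percent inhibition versus control; reported as pIC50.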

[12] = biological target: T3, Acetylcholinesterase (Rattus norvegicus, UniProt P37136); assay: Inhibition of acetylcholinesterase in Wistar rat brain homogenate by Ellman's method; assay type: tissue-based
T3 sequence (P37136 whole entry): T2 sequence (whole entry)

[13] = biological target: Histamine H1 receptor (Cavia porcellus) (UniProt P31389); assay: Antagonist activity at histamine H1 receptor in guinea pig terminal ileum; assay type: functional, tissue-based; how it was run: as §2
[14] = biological target: Histamine H2 receptor (Cavia porcellus) (UniProt P47747); assay: Antagonist activity at histamine H2 receptor in guinea pig atrium assessed as changes in rate of spontaneous beat at upto 1 uM; assay type: functional, tissue-based; conditions: Cardiac atrium; how it was run: as §1

Sequence of Histamine H3 receptor (Rattus norvegicus, UniProt Q9QYN8) (Q9QYN8 whole entry): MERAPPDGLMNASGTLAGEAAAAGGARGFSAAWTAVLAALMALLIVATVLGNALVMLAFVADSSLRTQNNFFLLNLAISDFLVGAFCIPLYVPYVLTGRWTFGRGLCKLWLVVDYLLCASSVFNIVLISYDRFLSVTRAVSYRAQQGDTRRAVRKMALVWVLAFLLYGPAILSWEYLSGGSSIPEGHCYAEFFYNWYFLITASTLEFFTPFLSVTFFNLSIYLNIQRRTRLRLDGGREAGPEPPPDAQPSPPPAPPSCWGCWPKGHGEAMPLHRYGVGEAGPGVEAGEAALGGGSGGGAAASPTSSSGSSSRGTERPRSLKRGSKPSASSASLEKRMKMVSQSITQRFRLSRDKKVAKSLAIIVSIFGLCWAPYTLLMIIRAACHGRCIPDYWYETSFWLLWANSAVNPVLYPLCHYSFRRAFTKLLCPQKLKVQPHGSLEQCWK
Sequence of Histamine H4 receptor (Q9H3N8 whole entry): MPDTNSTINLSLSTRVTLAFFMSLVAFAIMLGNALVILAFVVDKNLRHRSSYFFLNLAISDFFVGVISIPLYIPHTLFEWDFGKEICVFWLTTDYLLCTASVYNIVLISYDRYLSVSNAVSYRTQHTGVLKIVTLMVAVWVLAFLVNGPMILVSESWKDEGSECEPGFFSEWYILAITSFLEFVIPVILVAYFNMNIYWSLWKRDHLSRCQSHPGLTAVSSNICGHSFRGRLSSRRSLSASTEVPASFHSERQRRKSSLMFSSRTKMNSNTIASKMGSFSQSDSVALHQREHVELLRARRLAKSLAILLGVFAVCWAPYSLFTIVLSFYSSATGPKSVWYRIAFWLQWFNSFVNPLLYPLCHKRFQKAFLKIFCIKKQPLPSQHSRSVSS
Sequence of Histamine H2 receptor (Cavia porcellus) (P47747 whole entry): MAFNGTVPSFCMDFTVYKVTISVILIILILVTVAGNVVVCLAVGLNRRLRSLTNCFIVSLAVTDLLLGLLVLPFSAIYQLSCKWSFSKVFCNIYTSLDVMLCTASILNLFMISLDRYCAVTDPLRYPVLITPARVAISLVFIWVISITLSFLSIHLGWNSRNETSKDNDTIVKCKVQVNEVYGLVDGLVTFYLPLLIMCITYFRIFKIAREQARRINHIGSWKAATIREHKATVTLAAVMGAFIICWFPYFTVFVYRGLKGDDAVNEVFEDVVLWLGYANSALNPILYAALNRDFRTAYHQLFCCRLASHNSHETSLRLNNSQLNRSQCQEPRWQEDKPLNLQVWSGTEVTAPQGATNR
Sequence of Histamine H3 receptor (Cavia porcellus) (Q9JI35 whole entry): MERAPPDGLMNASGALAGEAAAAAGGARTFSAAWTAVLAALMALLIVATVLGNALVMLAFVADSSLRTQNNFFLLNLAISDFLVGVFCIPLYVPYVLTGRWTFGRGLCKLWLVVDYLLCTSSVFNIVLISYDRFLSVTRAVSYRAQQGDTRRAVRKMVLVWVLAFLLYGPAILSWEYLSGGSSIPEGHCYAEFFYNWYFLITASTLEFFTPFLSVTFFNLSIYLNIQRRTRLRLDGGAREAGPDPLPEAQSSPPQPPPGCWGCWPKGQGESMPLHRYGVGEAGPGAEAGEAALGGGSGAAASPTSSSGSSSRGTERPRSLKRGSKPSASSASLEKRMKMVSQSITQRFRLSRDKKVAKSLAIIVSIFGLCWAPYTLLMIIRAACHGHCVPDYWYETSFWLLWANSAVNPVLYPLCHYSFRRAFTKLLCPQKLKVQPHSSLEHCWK
Sequence of Histamine H1 receptor (Cavia porcellus) (P31389 whole entry): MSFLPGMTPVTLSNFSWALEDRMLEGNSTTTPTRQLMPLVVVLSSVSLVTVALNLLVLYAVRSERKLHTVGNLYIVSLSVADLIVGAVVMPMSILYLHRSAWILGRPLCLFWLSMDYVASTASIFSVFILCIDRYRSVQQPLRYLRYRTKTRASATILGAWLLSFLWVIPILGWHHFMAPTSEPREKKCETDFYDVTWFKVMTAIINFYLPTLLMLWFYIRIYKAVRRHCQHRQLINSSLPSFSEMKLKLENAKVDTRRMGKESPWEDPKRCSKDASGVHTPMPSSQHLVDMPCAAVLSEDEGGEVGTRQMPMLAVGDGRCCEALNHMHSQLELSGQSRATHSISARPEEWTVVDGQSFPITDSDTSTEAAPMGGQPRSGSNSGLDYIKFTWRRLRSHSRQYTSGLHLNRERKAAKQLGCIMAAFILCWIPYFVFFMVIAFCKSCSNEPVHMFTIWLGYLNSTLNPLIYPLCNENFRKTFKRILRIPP
T1 sequence (Q9Y5N1 whole entry): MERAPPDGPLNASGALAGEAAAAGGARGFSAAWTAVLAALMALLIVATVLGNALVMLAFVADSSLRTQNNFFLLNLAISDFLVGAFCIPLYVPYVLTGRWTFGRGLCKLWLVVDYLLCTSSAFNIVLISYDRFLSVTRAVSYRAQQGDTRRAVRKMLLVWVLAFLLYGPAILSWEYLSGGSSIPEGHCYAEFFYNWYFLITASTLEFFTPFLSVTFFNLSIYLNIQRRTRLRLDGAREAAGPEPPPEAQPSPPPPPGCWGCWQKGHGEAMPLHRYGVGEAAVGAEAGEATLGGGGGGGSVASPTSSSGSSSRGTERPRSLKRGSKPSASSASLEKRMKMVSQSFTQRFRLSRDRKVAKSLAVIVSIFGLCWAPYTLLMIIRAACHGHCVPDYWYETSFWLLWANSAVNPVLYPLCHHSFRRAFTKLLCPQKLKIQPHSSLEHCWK

Structure (SMILES) | pKb [1] | Ki [2] | Ki [3] | Activity [4] | Activity [5] | Activity [6] | pKb [7] | Activity [8] | Activity [9] | Activity [10] | inhibition [11] | IC50 [12] | pD2 [13] | pKb [13] | Activity [14]
CN(C)CCc1ccc(-c2ccc(CCN(C)C)cc2)cc1 | 8.06 | 5.13 nM | 19.5 nM | inactive | inactive | inactive | 8.04 | inactive |  |  |  |  |  |  | 
CC(=O)N1CCN(Cc2ccc(-c3ccc(CN4CCCCC4)cc3)cc2)CC1 | 7.86 |  |  |  | inactive |  | 7.79 | inactive | Not toxic | Not toxic | 79% | 11.5 µM | 4.46 |  | 
CC1CCN(Cc2ccc(-c3ccc(CN4CCC(C)CC4)cc3)cc2)CC1 | 7.68 |  |  |  | inactive |  | 7.3 | inactive | Not toxic | Not toxic | 83% | 3.55 µM |  | 5.89 | 
CCCN(CCC)C(=O)Cc1ccc(-c2ccc(CN3CCCCC3)cc2)cc1 | 8.16 | 8.51 nM | 53.7 nM |  |  |  | 8 | inactive | Not toxic | Not toxic | 80% | 11.2 µM |  | 5.44 | inactive
CCN(CC)Cc1ccc(-c2ccc(CN(CC)CC)cc2)cc1 | 8.96 | 2.82 nM | 2.4 nM | inactive | inactive | inactive | 9.34 | inactive | Not toxic | Not toxic |  |  |  |  | 
CN(Cc1ccc(-c2ccc(CN3CCCCC3)cc2)cc1)C1CCCCC1 | 9.19 | 2.75 nM | 7.41 nM |  | inactive |  | 8.46 | inactive | Not toxic | Not toxic | 93% | 1.38 µM |  | 5.56 | 
CCN(CC)Cc1ccc(-c2ccc(CN3CCCCC3)cc2)cc1 | 8.9 | 1.95 nM | 2.57 nM | inactive | inactive | inactive | 9.41 | inactive | Not toxic | Not toxic |  |  |  |  | 
CCCN(CCC)Cc1ccc(-c2ccc(CC(=O)N3CCCCC3)cc2)cc1 | 6.96 | 251 nM | 178 nM |  |  |  | 7.24 | inactive | Not toxic | Not toxic | 65% | 10.5 µM |  | 5.44 | inactive
O=C1CCCCN1Cc1ccc(-c2ccc(CN3CCCCC3)cc2)cc1 | 7.46 |  |  | inactive | inactive | inactive | 7.57 | inactive | Not toxic | Not toxic |  |  |  |  | 
